Assay results published in ChEMBL document CHEMBL1144865, “N-aminoimidazole derivatives inhibiting retroviral replication via a yet unidentified mode of action” (J Med Chem, 2003).

What was measured:
[1] = test system: Human immunodeficiency virus 1; experiment: Concentration required to inhibit the viral (HIV-1 NNRTI resistant strain) cytopathic effect by 50% in MT-4 cells.; assay type: functional, organism-based; conditions: Human immunodeficiency virus 1, MT4
In short: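 MT-4 cells infected with HIV-1(III_B)-derived strain S0561945 (K103N + Y181C RT mutations, NNRTI-resistant). Cultured with varying compound concentrations; viability read on day 5 post-infection by MTT tetrazolium colorimetry. Value is the concentration giving 50% protection against virus-induced cytopathic effect. Cytotoxicity measured in parallel on mock-infected cells at day 5. Averages ± SD from at least two independent experiments.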

[2] = test system: Human immunodeficiency virus 1; experiment: Concentration required to inhibit the viral (HIV-1 IIIB strain) cytopathic effect by 50% in MT-4 cells.; assay type: functional, organism-based; conditions: Human immunodeficiency virus 1, MT4
In short: (§1)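 Virus-infected MT-4 cells cultured with serial compound dilutions; viability measured 5 days after infection by MTT tetrazolium colorimetric read-out. The value is the concentration protecting 50% of cells from viral cytopathic effect. Averages ± SD from at least two independent experiments. HIV-2 and SIV stocks came from infected MT-4 culture supernatants.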

[3] = test system: Simian immunodeficiency virus; experiment: Concentration required to inhibit the viral (SIV mac251) cytopathic effect by 50% in MT-4 cells.; assay type: functional, organism-based, MT4; conditions: Simian immunodeficiency virus, mac251, MT4; in short: as §1
[4] = test system: Human immunodeficiency virus 1; experiment: Concentration required to inhibit the viral (HIV-1 NL4.3 strain) cytopathic effect by 50% in MT-4 cells.; assay type: functional, organism-based; conditions: Human immunodeficiency virus 1, MT4; in short: as §1
[5] = test system: Human immunodeficiency virus 2; experiment: Concentration required to inhibit the viral (HIV-2 ROD) cytopathic effect by 50% in MT-4 cells.; assay type: functional, organism-based, MT4; conditions: Human immunodeficiency virus 2, MT4; in short: as §1
MT4 [6] = experiment: (§2) Concentration that reduced the MT-4 cell viability by 50%.; assay type: functional, Homo sapiens; conditions: Homo sapiens, MT4
In short: (§3)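 Mock-infected MT-4 cells, run in parallel with the antiviral assay, were exposed to compound. Viability on day 5 was read by MTT colorimetry. The value is the concentration lowering viability by 50%. Averages ± SD from at least two independent experiments.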

C3H/3T3 [7] = experiment: Tested for inhibitory concentration against MSV-Induced transformation of C3H/3T3 embryo murine fibroblast in vitro; assay type: functional, cell-based; conditions: Mus musculus
In short: (§4)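 C3H/3T3 cells seeded at 20 000 cells/mL and incubated 24 h, then infected with 80 focus-forming units of MSV for 120 min. Medium was then replaced with fresh medium containing test compound. Transformation was scored microscopically after 6 days.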

C3H/3T3 [8] = experiment: Tested for minimum inhibitory concentration against MSV-Induced transformation of C3H/3T3 embryo murine fibroblast in vitro; assay type: functional; conditions: Mus musculus; in short: as §4
MT4 [9] = experiment: as §2; assay type: functional, cell-based; conditions: Homo sapiens; in short: as §3
[10] = target: Human immunodeficiency virus type 1 reverse transcriptase (Human immunodeficiency virus 1) (UniProt Q72547); experiment: Tested for the concentration required to inhibit recombinant HIV-1 reverse transcriptase using polyrA.oligodT as the template primer
In short: (§5)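 Recombinant HIV-1 RT assay. Template primer and labelled substrate were poly(rA).oligo(dT) with [³H]dTTP, or poly(rC).oligo(dG) with [³H]dGTP. Each radiolabelled dNTP was at 2.5 μM final in the reaction mixture.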

[11] = target: Human immunodeficiency virus type 1 reverse transcriptase (Human immunodeficiency virus 1) (UniProt Q72547); experiment: Tested for the concentration required to inhibit recombinant HIV-1 reverse transcriptase using polyrC.oligodG as the template primer; in short: as §5

SMILES | IC50 [1] [µM] | IC50 [2] [µM] | IC50 [3] [µM] | IC50 [4] [µM] | IC50 [5] [µM] | CC50 (MT4 [6]) [µM] | IC50 (C3H/3T3 [7]) [µM] | MIC (C3H/3T3 [8]) [µM] | CC50 (MT4 [9]) [µM] | Concentration [10] [µM] | Concentration [11] [µM]
CCC1N=C(S)N(Nc2cccc(Cl)c2)C1c1ccccc1 (stereo not given) | > 39 | 9.06 | 3.88 | > 39 | > 39 | 39 | > 12.1 | > 12.1 |  |  | 
CC(=O)c1ccc(C)cc1NC(C(N)=O)c1c(Cl)cccc1Cl (stereo not given) [LOVIRIDE] | > 10 | 0.014 | > 10 | 0.006 | > 10 |  |  |  | > 10 |  | 
Cc1cccc(NN2C(S)=NC(C)C2c2ccccc2)c1 (stereo not given) | 26.1 | 1.56 | 6.5 | 2.17 | > 35.7 | 88.2 | > 67.7 | > 67.7 |  | 125 | 105
Cc1ccc(NN2C(S)=NC(C)C2c2ccccc2)cc1C (stereo not given) | > 55.6 | 9.3 | 10.3 | 3.54 | > 55.6 | 55.6 | > 64.6 | > 64.6 |  |  | 
Cc1nc(S)n(Nc2cccc(Cl)c2)c1-c1cccc(Br)c1 | 3 | 8.54 | 1.75 | 5.6 | 10.5 | 44 |  |  |  |  | 
CCC1N=C(S)N(Nc2cccc(C)c2)C1c1ccccc1 (stereo not given) | ≥ 53.6 | 17.6 | > 53.6 | 12.8 | > 53.6 | 53.6 |  |  |  |  | 
CC1N=C(S)N(Nc2cccc([N+](=O)[O-])c2)C1c1ccccc1 (stereo not given) | 42.2 | 7.29 | 7.54 | 11.2 | > 48.3 | 48.3 |  |  |  |  | 
Cc1nc(S)n(Nc2cccc(Cl)c2)c1-c1ccc(Cl)cc1 | > 40.8 | > 40.8 | 7.71 | > 40.8 | > 40.8 | 40.8 |  |  |  |  | 
Cc1nc(S)n(Nc2cccc(Cl)c2)c1-c1cccc(Cl)c1 | 1.86 | 5 | 1.22 | 2.48 | 3.91 | 30.9 | > 11.4 | > 11.4 |  |  | 
Cc1cccc(NN2C(S)=NC(C(C)C)C2c2ccccc2)c1 (stereo not given) | > 42.6 | > 42.6 | > 42.6 | > 42.6 | > 42.6 | 42.6 |  |  |  |  | 
Cc1nc(S)n(Nc2cccc(Cl)c2)c1-c1ccccc1 | 9.72 | 6.39 | 8.2 | 8.99 | 8.11 | 66.7 | 38 | > 63.3 |  |  | 
CC1N=C(S)N(Nc2cccc(F)c2)C1c1ccccc1 (stereo not given) | ≥ 43.4 | > 108 | 33.8 | 18.4 | > 108 | 108 |  |  |  |  | 
CC1N=C(S)N(Nc2cccc(Cl)c2)C1c1cccc(C#N)c1 (stereo not given) | > 99.4 | ≥ 99.4 | > 99.4 | 42 | > 99.4 | 99.4 |  |  |  |  | 
